# Activity calls are given as the source filed them. The rule behind the calls is not given here.
# Columns and labels:
# DNA = assay: Binding affinity to calf thymus DNA by thermal melting temperature assay; assay type: nucleic-acid assay; details: Bos taurus
# Outline: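 ct-DNA (as phosphate concentration) in sodium cacodylate buffer pH 7.0, I = 0.05 mol dm-3. Compound/polynucleotide ratio r = 0.3. Absorbance at 260 nm followed against temperature, ligand absorbance subtracted. Tm taken as transition midpoint by first derivative or tangent method. ΔTm = Tm(complex) − Tm(free DNA), averaged over at least two runs, error ±0.5 °C.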
# HEp-2 = assay: Antitumor activity against human Hep2 cells after 72 hrs by MTT assay; assay type: functional, cell-based; details: HEp-2, 72 h
# Outline: (§1)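 Cells from ATCC grown as monolayers in DMEM with 10% FBS, 2 mM L-glutamine, penicillin/streptomycin, 5% CO2, 37 °C. Seeded on day 0 at 1 × 10^4/mL (2 × 10^4/mL for MCF-7). Five 10-fold dilutions (10^-8 to 10^-4 mol/L) added, then 72 h exposure. MTT read at 570 nm; percent growth vs time-zero and untreated controls. IC50 by linear regression; quadruplicates, three experiments.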
# HeLa [1] = assay: Antitumor activity against human HeLa cells after 72 hrs by MTT assay; assay type: functional, cell-based; outline: as §1
# MIA PaCa-2 = assay: Antitumor activity against human MiaPaCa2 cells after 72 hrs by MTT assay; assay type: functional, cell-based; details: MIA PaCa-2, 72 h; outline: as §1
# SW-620 [2] = assay: Antitumor activity against human SW620 cells after 72 hrs by MTT assay; assay type: functional, cell-based; details: SW-620, 72 h; outline: as §1
# MCF7 = assay: Antitumor activity against human MCF7 cells after 72 hrs by MTT assay; assay type: functional, cell-based; details: MCF7, 72 h; outline: as §1
# [3] = Antiproliferative activity against human […] fibroblast after 72 hrs by MTT assay; assay type: functional; outline: as §1
# SW-620 [4] = assay: Cell cycle arrest in human SW620 cells assessed as accumulation at Sub G1 phase after 24 hrs at 5 uM; assay type: functional
# Outline: (§2)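 Cells seeded at 2 × 10^5 per well and incubated overnight before compound at 5 × 10^-6 M. After 24, 48 or 72 h, attached and floating cells were pooled, PBS-washed and fixed in 70% ethanol. RNase A (0.1 µg/µl, 37 °C, 15 min), then propidium iodide 1 µg/mL; flow cytometry of 20 000 events. Results given as percent of cells per phase; significance at p < 0.05.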
# SW-620 [5] = assay: Cell cycle arrest in human SW620 cells assessed as accumulation at G1/G0 phase after 24 hrs at 5 uM; assay type: functional; outline: as §2
# SW-620 [6] = assay: Cell cycle arrest in human SW620 cells assessed as accumulation at S phase after 24 hrs at 5 uM; assay type: functional; outline: as §2
# SW-620 [7] = assay: Cell cycle arrest in human SW620 cells assessed as accumulation at G2/M phase after 24 hrs at 5 uM; assay type: functional; outline: as §2
# SW-620 [8] = assay: Cell cycle arrest in human SW620 cells assessed as accumulation at Sub G1 phase after 48 hrs at 5 uM; assay type: functional; outline: as §2
# SW-620 [9] = assay: Cell cycle arrest in human SW620 cells assessed as accumulation at G1/G0 phase after 48 hrs at 5 uM; assay type: functional; outline: as §2
# SW-620 [10] = assay: Cell cycle arrest in human SW620 cells assessed as accumulation at S phase after 48 hrs at 5 uM; assay type: functional; outline: as §2
# SW-620 [11] = assay: Cell cycle arrest in human SW620 cells assessed as accumulation at G2/M phase after 48 hrs at 5 uM; assay type: functional; outline: as §2
# SW-620 [12] = assay: Cell cycle arrest in human SW620 cells assessed as accumulation at Sub G1 phase after 72 hrs at 5 uM; assay type: functional; outline: as §2
# SW-620 [13] = assay: Cell cycle arrest in human SW620 cells assessed as accumulation at G1/G0 phase after 72 hrs at 5 uM; assay type: functional; outline: as §2
# SW-620 [14] = assay: Cell cycle arrest in human SW620 cells assessed as accumulation at S phase after 72 hrs at 5 uM; assay type: functional; outline: as §2
# SW-620 [15] = assay: Cell cycle arrest in human SW620 cells assessed as accumulation at G2/M phase after 72 hrs at 5 uM; assay type: functional; outline: as §2
# Homo sapiens = species on record: Homo sapiens; assay: Inhibition of Topoisomerase 2-mediated pRYG DNA relaxation activity
# Outline: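 Supercoiled pRYG plasmid with 8 units purified topo II in assay buffer. Test compound or etoposide added as 2 µL of a 1 mM stock per 20 µL reaction. Incubation 37 °C for 30 min; stopped with SDS, then proteinase K (50 µg/mL, 37 °C, 15 min). Gel electrophoresis, post-stained with ethidium bromide 0.5 µg/mL, UV imaging of supercoiled-to-relaxed conversion.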
# HeLa [16] = assay: Cell cycle arrest in human HeLa cells assessed as accumulation at S phase after 48 hrs at 5 uM; assay type: functional; outline: as §2
# HeLa [17] = assay: Cell cycle arrest in human HeLa cells assessed as accumulation at G2/M phase after 48 hrs at 5 uM; assay type: functional; outline: as §2
# HeLa [18] = assay: Cell cycle arrest in human HeLa cells assessed as accumulation at Sub G1 phase after 72 hrs at 5 uM; assay type: functional; outline: as §2
# HeLa [19] = assay: Cell cycle arrest in human HeLa cells assessed as accumulation at G0/G1 phase after 72 hrs at 5 uM; assay type: functional; outline: as §2
# HeLa [20] = assay: Cell cycle arrest in human HeLa cells assessed as accumulation at Sub G1 phase after 24 hrs at 5 uM; assay type: functional; outline: as §2
# HeLa [21] = assay: Cell cycle arrest in human HeLa cells assessed as accumulation at G0/G1 phase after 24 hrs at 5 uM; assay type: functional; outline: as §2
# HeLa [22] = assay: Cell cycle arrest in human HeLa cells assessed as accumulation at S phase after 24 hrs at 5 uM; assay type: functional; outline: as §2
# HeLa [23] = assay: Cell cycle arrest in human HeLa cells assessed as accumulation at G2/M phase after 24 hrs at 5 uM; assay type: functional; outline: as §2
# HeLa [24] = assay: Cell cycle arrest in human HeLa cells assessed as accumulation at Sub G1 phase after 48 hrs at 5 uM; assay type: functional; outline: as §2
# HeLa [25] = assay: Cell cycle arrest in human HeLa cells assessed as accumulation at G0/G1 phase after 48 hrs at 5 uM; assay type: functional; outline: as §2
# HeLa [26] = assay: Cell cycle arrest in human HeLa cells assessed as accumulation at S phase after 72 hrs at 5 uM; assay type: functional; outline: as §2
# HeLa [27] = assay: Cell cycle arrest in human HeLa cells assessed as accumulation at G2/M phase after 72 hrs at 5 uM; assay type: functional; outline: as §2
ΔTm (DNA) [°C],IC50 (HeLa [1]) [µM],IC50 (MIA PaCa-2) [µM],IC50 (SW-620 [2]) [µM],IC50 (MCF7) [µM],Activity (Homo sapiens),SMILES,IC50 (HEp-2) [µM],IC50 [3] [µM],Activity (SW-620 [4]) [%],Activity (SW-620 [5]) [%],Activity (SW-620 [6]) [%],Activity (SW-620 [7]) [%],Activity (SW-620 [8]) [%],Activity (SW-620 [9]) [%],Activity (SW-620 [10]) [%],Activity (SW-620 [11]) [%],Activity (SW-620 [12]) [%],Activity (SW-620 [13]) [%],Activity (SW-620 [14]) [%],Activity (SW-620 [15]) [%],also measured
1,35,25,45,17,Active,C(=C/c1nc2ccc(C3=NCCN3)cc2[nH]1)/c1ccccc1.Cl,27,99,0.5,36,45,19,1,46,39,15,0.8,49,30,21,–
4.9,2,1,0.4,2,Active,Cl.c1ccc2c(c1)ccc1nc3ccc(C4=NCCN4)cc3n12,2,2,3,12,39,49,12,25,26,49,13,30,17,54,Activity (HeLa [16]): 36%; Activity (HeLa [17]): 32%; Activity (HeLa [18]): 3%; Activity (HeLa [19]): 28%; Activity (HeLa [20]): 2%; Activity (HeLa [21]): 32%; Activity (HeLa [22]): 42%; Activity (HeLa [23]): 26%; Activity (HeLa [24]): 2%; Activity (HeLa [25]): 34%; Activity (HeLa [26]): 32%; Activity (HeLa [27]): 40%

# — ChEMBL document CHEMBL1138229, “Novel cyano- and amidino-substituted derivatives of styryl-2-benzimidazoles and benzimidazo[1,2-a]quinolines. Synthesis, photochemical synthesis, DNA binding, and antitumor evaluation, part 3” (J Med Chem, 2007)
